Experimental findings from ChEMBL document CHEMBL1146517, “Scleritodermin A, a cytotoxic cyclic peptide from the lithistid sponge Scleritoderma nodosum” (J Nat Prod, 2004) are described below.

Each structure is given as a SMILES string. Activity calls are given as the source filed them. The rule behind the calls is not given here.

In experiment [1] the test system is HCT-116. The experiment in a line: Cytotoxicity against human HCT116 cells after 72 hrs by MTS assay. The class given is functional, cell-based. As to conditions: HCT-116, 72 h. Put shortly:
(§1)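 Cells grown in RPMI 1640 with 5 mM HEPES and 10% FBS; HCT116/VM46 is a multidrug-resistant subline of HCT116. Seeded in microtiter plates, compound added 24 h later as serial dilutions, then 72 h at 37 °C. MTS plus phenazine methosulfate added, absorbance read at 492 nm as viable-cell measure; IC50 reported.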
On the technique in general: Tetrazolium assays rely on reduction of a dye to a coloured formazan, in cell work by metabolically active cells.

Experiment [2] concerns HCT-116. Briefly: Cytotoxicity against VM46-resistant human HCT116 cells overexpressing P-gp after 72 hrs by MTS assay. As to conditions: HCT-116, 72 h. In kind it is functional, cell-based. The procedure, abridged:
as §1

The test system of experiment [3] is A2780. The experiment in a line: Cytotoxicity against human A2780 cells after 72 hrs by MTS assay. In kind it is functional, cell-based. As to conditions: A2780, 72 h. Put shortly: as §1
Experiment [4] deals with SK-BR-3. The experiment in a line: Cytotoxicity against human SKBR3 cells after 72 hrs by MTS assay. In kind it is functional, cell-based. As to conditions: SK-BR-3, 72 h. Put shortly: as §1
Experiment [5] has as its system HCT-116. The experiment in a line: Ratio of IC50 for VM46-resistant human HCT116 cells overexpressing P-gp to IC50 for human HCT116 cells. In kind it is functional.
Experiment [6] deals with A2780. Briefly: Induction of apoptosis in human A2780 cells at 1.3 uM after 24 hrs by TUNEL assay. In kind it is functional. The procedure, abridged: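 A2780 cells seeded in six-well plates, treated the next day for 24 h, then collected. Apoptosis scored by TUNEL assay read by flow cytometry, with doublet discrimination gates during acquisition and analysis; apoptosis expressed as fold induction.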

For experiment [7], the system named is A2780. Briefly: Cell cycle arrest in human A2780 cells assessed as accumulation at G2/M phase at 1.3 uM after 24 hrs by flow cytometry analysis. In kind it is functional, cell-based. The procedure, abridged: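 A2780 cells seeded in six-well plates, compound added next day for 24 h. Cells trypsinized, fixed overnight in 80% ethanol at -20 °C, PBS-washed, stained 1 h at RT with propidium iodide (50 µg/mL) and RNase (10 µg/mL). Flow cytometry; G0/G1, S and G2-M fractions calculated from DNA histograms.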

The species entered for experiment [8] is Bos taurus. Briefly: Inhibition of GTP-induced calf brain tubulin polymerization at 10 uM. Put shortly: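 Twice-cycled calf brain tubulin in 100 mM MES pH 6.6, 1 mM EGTA, 0.5 mM MgCl2, preincubated with compound. Polymerization started with 500 µM GTP; absorbance at 350 nm read every 36 s in cuvettes held at 37 °C.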

On to `CC[C@]1(O)C[C@@H]2CN(CCc3c([nH]c4ccccc34)[C@@](C(=O)OC)(c3cc4c(cc3OC)N(C)[C@H]3[C@@](O)(C(=O)OC)[C@H](OC(C)=O)[C@]5(CC)C=CCN6CC[C@]43[C@@H]65)C2)C1` [VINBLASTINE], for which the half-maximal inhibitory concentration (IC50) (usually the point on the concentration scale where inhibition reaches its midpoint) in experiment [1] was 0.003 µM; in experiment [2], 0.135 µM; in experiment [3], 0.005 µM; in experiment [4], 0.072 µM. The “Ratio IC50” value in experiment [5] is recorded as 45.
On to `CC[C@@H](C)[C@@H]1NC(=O)[C@@H]2CCCN2C(=O)[C@@H](NC(=O)[C@@H]2CCCN2C(=O)[C@@H](COC)NS(=O)(=O)[O-])COC(=O)/C(C)=C\C(C)=C\c2csc(n2)[C@H](Cc2ccc(O)cc2)NC(=O)C1=O.[Na+]` [SCLERITODERMIN A], for which the half-inhibitory concentration (IC50) in experiment [1] was determined as 1.9 µM; in experiment [2], 5.6 µM; in experiment [3], 0.94 µM; in experiment [4], 0.67 µM. In experiment [5], the “Ratio IC50” value came to 2.9. In experiment [6], the “fold change (FC)” value is 5.5. For the same compound, in experiment [7], the result was Active. Moreover, the inhibition (commonly the change of the read-out against control, counted positive when it falls) in experiment [8] turned out to be 50%.
